Source: ChEMBL document CHEMBL4130454, “Anchimerically Activatable Antiviral ProTides” (ACS Med Chem Lett, 2017)
Activity calls are given as the source filed them. No cut-off for these calls is given here.

Assays:
dengue virus type 2 [1] = test: Antiviral activity against Dengue virus 2 prototype 16681 infected in African green monkey Vero cells assessed as inhibition of viral RNA replication at 100 uM after 72 hrs in presence of 100 uM of HINT1 inhibitor […] by qPCR method; assay type: functional, organism-based
Outline: (§1)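 Vero cells infected with DENV-2 (moi = 0.2), then treated with 100 μM compound, alone or together with 100 μM TrpGc (HINT1 inhibitor). After 72 h, supernatant RNA was extracted and viral progeny quantified by DENV-2-specific qPCR. Replication is expressed as percentage of the untreated infected control. Mean of four independent experiments.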

dengue virus type 2 [2] = test: Antiviral activity against Dengue virus 2 prototype 16681 infected in Vero cells assessed as inhibition of virus induced cytopathic effect by plaque assay; details: prototype 16681, Vero
[3] = Cytotoxicity against African green monkey Vero cells assessed as decrease in cell viability after 72 hrs by neutral red dye uptake assay; assay type: cell-based; details: chlorocebus sabaeus
Outline: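 Vero cells were exposed to a range of compound concentrations for 72 h. Viability was read by Neutral Red dye uptake, six replicates.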

dengue virus type 2 [4] = test: Antiviral activity against Dengue virus 2 prototype 16681 infected in African green monkey Vero cells assessed as inhibition of viral RNA replication at 100 uM after 72 hrs by qPCR method; assay type: functional, organism-based; outline: as §1
[5] = Drug metabolism assessed as half life for ((2R,3R,4R,5R)-5-(2-amino-6-oxo-1,6-dihydro-9H-purin-9-yl)-3,4-dihydroxy-4-methyltetrahydrofuran-2-yl)methyl hydrogen (2-(1H-indol-3-yl)ethyl)phosphoramidate formation in HEPES buffer at pH 2 by RP-HPLC analysis; assay type: physicochemical
Outline: (§2)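 Diester prodrug incubated at 37 °C in 20 mM HEPES buffer, pH 7.4 or pH 2.0. Removal of the 2-(methylthio)ethyl group, giving the monoester phosphoramidate, was followed over time by reversed-phase HPLC. The half-life was derived from the conversion time course.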

[6] = Drug metabolism assessed as half life for ((2R,3R,4R,5R)-5-(2-amino-6-oxo-1,6-dihydro-9H-purin-9-yl)-3,4-dihydroxy-4-methyltetrahydrofuran-2-yl)methyl hydrogen (2-(1H-indol-3-yl)ethyl)phosphoramidate formation in HEPES buffer at pH 7.4 by RP-HPLC analysis; assay type: physicochemical; outline: as §2
dengue virus type 2 [7] = test: Antiviral activity against Dengue virus 2 New Guinea assessed as inhibition of virus induced cytopathic effect by neutral red dye uptake assay; assay type: functional, organism-based

Structure (SMILES)	inhibition (dengue virus type 2 [1])	IC50 (dengue virus type 2 [2]) [µM]	CC50 at 72 h [3] [µM]	inhibition (dengue virus type 2 [4])	t1/2 [5] [h]	t1/2 [6] [h]	EC50 (dengue virus type 2 [7]) [µM]
C[C@@]1(O)[C@H](O)[C@@H](COP(=O)(O)NCCc2c[nH]c3ccccc23)O[C@H]1n1cnc2c(=O)[nH]c(N)nc21	inactive	6.84	> 200	Active	–	–	–
CSCCOP(=O)(NCCc1c[nH]c2ccccc12)OC[C@H]1O[C@@H](n2cnc3c(=O)[nH]c(N)nc32)[C@](C)(O)[C@@H]1O (some centres undefined)	inactive	1.59	> 200	Active	3.78	4.5	–
C[C@@]1(O)[C@H](O)[C@@H](CO)O[C@H]1n1cnc2c(N)ncnc21	–	–	–	–	–	–	4
C[C@@]1(O)[C@H](O)[C@@H](CO)O[C@H]1n1cnc2c(=O)[nH]c(N)nc21 [2'-B-METHYL-GUANOSINE]	–	8.14	> 200	–	–	–	13.6
